Experimental data as given in paper PMC3972320 (Kidney international, 2013).
Blank lines part the entries; values can stand above or below the molecule they belong to.

Columns and labels:
human OCT2 [1] = assay type: cell-based
human OCT2 [2] = experiment: Cell surface; assay type: cell-based; details: DSAL, OCT2/V5-transfected CHO cells
OCT2 mRNA = OCT2 mRNA by qPCR in NRK cells transfected with human OCT2/V5; assay type: cell-based, rat; details: DSAL, NRK cells transfected with human OCT2/V5 and Klotho plasmid
[3] = 14C-TEA kinetic study in vivo; set-up: species or system mouse; details: single injection 10 μl/g BW
How it was run: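 Male WT, Kl/+ and Tg-Kl mice (129sv background, 12–14 weeks, 30–40 g) got a single i.v. dose of 14C-tetraethylammonium (10 μl/g BW; 0.1 mCi/ml, specific activity 3.5 mCi/mmol). Blood and urine were sampled at 0, 30, 60 and 90 […] post injection, with radioactivity by liquid scintillation counting. AUC0-60 is given as mean ± SD of 3 experiments per genotype.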

NRK cells [4] = experiment: LDH release from NRK cells on Transwell plates; assay type: cell-based, rat
NRK cells [5] = experiment: TUNEL staining of apoptotic NRK cells; assay type: cell-based, rat
How it was run: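 NRK rat renal epithelial cells on glass coverslips were serum-starved overnight after confluence. […] Cells were PFA-fixed and TUNEL-stained with DAPI counterstain, then imaged by confocal microscopy. TUNEL-positive/DAPI-positive cells were counted in 5 fields at 40X, across 4 independent experiments.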

[6] = system: organic cation transporter (OCT); experiment: 14C-TEA uptake by NRK cells; assay type: cell-based, rat; details: agent added after 14C-TEA
NRK cells [7] = experiment: Oregon Green 488-labeled fluorescent cisplatin uptake by NRK cells; assay type: cell-based, rat
human OCT2 [8] = target: T1, human OCT2 (Homo sapiens, UniProt O15244); assay type: cell-based; details: β-glucuronidase 100μg/ml, sialidase 0.1 IU/ml, cimetidine 0.1 mM, added 16 hours prior to assay
T1 sequence (O15244 1-555): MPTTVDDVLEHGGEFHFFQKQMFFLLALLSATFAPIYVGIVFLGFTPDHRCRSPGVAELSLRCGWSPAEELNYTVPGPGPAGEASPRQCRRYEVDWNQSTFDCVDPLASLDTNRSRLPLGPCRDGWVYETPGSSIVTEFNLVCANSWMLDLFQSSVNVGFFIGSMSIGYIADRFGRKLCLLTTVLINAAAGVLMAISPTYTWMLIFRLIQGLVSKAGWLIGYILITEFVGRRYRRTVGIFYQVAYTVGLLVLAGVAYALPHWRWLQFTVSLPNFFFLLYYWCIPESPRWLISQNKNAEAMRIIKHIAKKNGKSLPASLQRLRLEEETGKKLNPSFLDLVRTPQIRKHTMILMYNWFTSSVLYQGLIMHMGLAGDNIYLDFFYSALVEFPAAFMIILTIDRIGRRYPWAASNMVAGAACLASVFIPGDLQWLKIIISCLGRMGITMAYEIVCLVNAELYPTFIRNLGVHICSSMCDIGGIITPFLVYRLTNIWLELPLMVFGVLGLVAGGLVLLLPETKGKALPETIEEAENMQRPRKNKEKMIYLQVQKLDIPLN

patients = details: among patients with AKI; cited from earlier work

effect on the reduction of OCT2 protein by β-glucuronidase (human OCT2 [1]; DSAL 10 μM, CHO cells, immunocytochemistry and immunoblot): completely blocked
SMILES: O=C(O)[C@@H](O)[C@H]1OC(=O)[C@H](O)[C@H]1O [DSAL, D-Saccharic acid 1,4-lactone]
OCT2 protein expression by immunocytochemistry (human OCT2 [1]; CHO cells transfected with OCT2/V5, β-glucuronidase 100μg/ml, DSAL 10 μM alone): had no effect
effect on Klotho-induced reduction of cell surface OCT2 (2 hours and 2 days) (human OCT2 [2]): blocked
effect on the reduction of rat oct2 mRNA induced by Klotho (OCT2 mRNA): did not abolish

AUC0-60 of 14C-TEA, Blood 14C-TEA ([3]; Kl/+ mice): 4.13±0.12 (3) nmol/μl
AUC0-60 of 14C-TEA, Blood 14C-TEA ([3]; Tg-Kl mice): 2.22±0.12 (3) nmol/μl
AUC0-60 of 14C-TEA, Urine excretion rate 14C-TEA ([3]; Tg-Kl mice): 1.36±0.08 (3) pmol/mim
AUC0-60 of 14C-TEA, Blood 14C-TEA ([3]; WT mice): 2.68±0.18 (3) nmol/μl
AUC0-60 of 14C-TEA, Urine excretion rate 14C-TEA ([3]; WT mice): 2.08±0.08 (3) pmol/mim
SMILES: CC[N+](CC)(CC)CC [^14C-TEA, ^14C-tetraethylammonium]

14C-TEA uptake in OCT2-expressing CHO cells (human OCT2 [8]): reduced
SMILES: CN/C(=N/CCSCc1nc[nH]c1C)NC#N [cimetidine]
LDH release induced by basolateral cisplatin, agent added into apical side (NRK cells [4]; cisplatin 0.1 mM basolateral, Klotho 0.4 nM or cimetidine 0.1 mM apical): not cimetidine decreased LDH release
LDH release induced by basolateral cisplatin, basolateral co-incubation of agent (NRK cells [4]; cisplatin 0.1 mM, Klotho 0.4 nM or cimetidine 0.1 mM on basolateral side): significantly reduced LDH release
cisplatin-triggered apoptosis (TUNEL), basolateral co-incubation of agent (NRK cells [5]; Klotho or cimetidine basolateral): rescued
inhibition of 14C-TEA uptake when 14C-TEA added to basolateral medium 20 minutes prior to agent [6]: inhibitory effect was absent
fluorescent cisplatin uptake, agent added to apical side (NRK cells [7]; NRK cells, confocal imaging): not by either agent added to the apical side
fluorescent cisplatin uptake, agent added to basolateral side (NRK cells [7]; NRK cells, confocal imaging): blocked
OCT2 abundance in total cell membrane pool by immunoblot (human OCT2 [1]; CHO cells transfected with OCT2/V5, β-glucuronidase 100μg/ml, sialidase 0.1 IU/ml, cimetidine 0.1 mM): did not alter

SMILES: N.N.[Cl][Pt][Cl] [cisplatin, cis-diammine-dichloroplatinum]
apoptosis (TUNEL) on cisplatin addition to basolateral medium (NRK cells [5]): triggers apoptosis
side of entry of Oregon Green 488-labeled cisplatin into NRK cells (NRK cells [7]; Transwell, apical or basolateral addition): entered NRK cells solely from the basolateral side
patients with AKI still having elevated SCr 15 days after treatment (patients): 50%
